{"source": "ChEMBL document CHEMBL5696444", "about": "(Nat Commun, 2017)", "key": {"[1]": {"test_system": "HCT-116", "experiment": "Induction of apoptosis in human HCT-116 cells assessed as early apoptosis at 0.1 uM incubated for > 6 hrs by annexin V/PI staining based analysis (Rvb=3.29%)", "assay_type": "functional"}, "[2]": {"test_system": "HCT-116", "experiment": "Induction of apoptosis in human HCT-116 cells assessed as late apoptosis at 10 uM incubated for > 6 hrs by annexin V/PI staining based analysis (Rvb=6.12%)", "assay_type": "functional"}, "[3]": {"molecular_target": "Dual specificity protein kinase CLK1 (Homo sapiens) (UniProt P49759)", "sequence (P49759 whole entry, looked up)": "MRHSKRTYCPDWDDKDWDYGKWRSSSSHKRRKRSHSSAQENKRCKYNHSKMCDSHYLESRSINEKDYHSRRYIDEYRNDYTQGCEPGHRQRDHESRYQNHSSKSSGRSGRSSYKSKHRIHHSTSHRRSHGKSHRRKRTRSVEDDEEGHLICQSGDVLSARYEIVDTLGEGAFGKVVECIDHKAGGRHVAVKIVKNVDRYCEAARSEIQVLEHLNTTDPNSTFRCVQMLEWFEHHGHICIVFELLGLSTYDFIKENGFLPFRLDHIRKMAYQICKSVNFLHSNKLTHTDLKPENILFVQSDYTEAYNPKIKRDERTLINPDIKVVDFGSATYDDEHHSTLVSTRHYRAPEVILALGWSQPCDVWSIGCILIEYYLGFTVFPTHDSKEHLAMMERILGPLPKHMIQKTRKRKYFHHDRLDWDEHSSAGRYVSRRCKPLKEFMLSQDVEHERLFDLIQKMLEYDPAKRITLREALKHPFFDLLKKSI", "experiment": "Inhibition of CLK1 (unknown origin) at 1110 nM in the presence of ATP by Kinome scan method relative to control", "settings": "time > 6.0 hrs"}, "[4]": {"molecular_target": "Dual specificity protein kinase CLK3 (Homo sapiens) (UniProt P49761)", "sequence (P49761 whole entry, looked up)": "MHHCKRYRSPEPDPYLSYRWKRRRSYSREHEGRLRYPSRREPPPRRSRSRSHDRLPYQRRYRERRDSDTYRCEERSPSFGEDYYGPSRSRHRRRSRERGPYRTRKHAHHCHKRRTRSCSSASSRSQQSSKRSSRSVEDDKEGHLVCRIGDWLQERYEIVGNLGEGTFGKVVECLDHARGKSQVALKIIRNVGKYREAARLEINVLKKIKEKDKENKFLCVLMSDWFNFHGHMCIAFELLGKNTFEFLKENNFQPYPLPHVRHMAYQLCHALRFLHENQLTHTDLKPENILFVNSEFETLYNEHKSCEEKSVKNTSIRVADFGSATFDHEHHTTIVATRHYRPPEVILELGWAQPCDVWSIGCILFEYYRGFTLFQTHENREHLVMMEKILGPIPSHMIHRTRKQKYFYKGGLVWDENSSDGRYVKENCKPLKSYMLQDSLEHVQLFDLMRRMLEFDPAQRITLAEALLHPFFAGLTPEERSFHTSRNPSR", "experiment": "Inhibition of CLK3 (unknown origin) at 1110 nM in the presence of ATP by Kinome scan method relative to control", "settings": "time > 6.0 hrs"}, "[5]": {"molecular_target": "Dual specificity tyrosine-phosphorylation-regulated kinase 1B (Homo sapiens, UniProt Q9Y463)", "sequence (Q9Y463 whole entry, looked up)": "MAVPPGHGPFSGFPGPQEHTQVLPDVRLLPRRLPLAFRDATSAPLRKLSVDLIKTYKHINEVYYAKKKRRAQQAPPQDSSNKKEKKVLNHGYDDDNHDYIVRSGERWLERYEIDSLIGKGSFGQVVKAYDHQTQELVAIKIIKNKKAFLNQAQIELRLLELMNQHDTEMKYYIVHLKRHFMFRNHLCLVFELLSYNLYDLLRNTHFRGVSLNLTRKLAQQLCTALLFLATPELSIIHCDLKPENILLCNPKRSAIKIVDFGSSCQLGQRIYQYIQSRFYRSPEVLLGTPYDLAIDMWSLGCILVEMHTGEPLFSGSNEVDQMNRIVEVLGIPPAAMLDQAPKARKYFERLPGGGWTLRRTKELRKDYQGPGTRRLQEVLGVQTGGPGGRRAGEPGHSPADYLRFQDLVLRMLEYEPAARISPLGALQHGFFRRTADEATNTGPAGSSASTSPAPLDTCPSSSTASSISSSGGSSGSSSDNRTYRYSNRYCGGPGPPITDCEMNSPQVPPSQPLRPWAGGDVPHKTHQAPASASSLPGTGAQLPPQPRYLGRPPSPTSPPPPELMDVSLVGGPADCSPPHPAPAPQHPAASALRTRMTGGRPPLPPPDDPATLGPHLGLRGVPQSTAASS", "experiment": "Inhibition of DYRK1B (unknown origin) at 1110 nM in the presence of ATP by Kinome scan method relative to control", "settings": "time > 6.0 hrs"}, "[6]": {"molecular_target": "Cyclin-dependent kinase 5/CDK5 activator 1 (Homo sapiens) (UniProt Q00535+Q15078)", "experiment": "Inhibition of CDK5/p35 (unknown origin) at 100 nM in the presence of ATP by Kinome scan method relative to control", "assay_type": "protein-complex assay"}, "[7]": {"molecular_target": "Serine/threonine-protein kinase Chk1 (Homo sapiens) (UniProt O14757)", "sequence (O14757 whole entry)": "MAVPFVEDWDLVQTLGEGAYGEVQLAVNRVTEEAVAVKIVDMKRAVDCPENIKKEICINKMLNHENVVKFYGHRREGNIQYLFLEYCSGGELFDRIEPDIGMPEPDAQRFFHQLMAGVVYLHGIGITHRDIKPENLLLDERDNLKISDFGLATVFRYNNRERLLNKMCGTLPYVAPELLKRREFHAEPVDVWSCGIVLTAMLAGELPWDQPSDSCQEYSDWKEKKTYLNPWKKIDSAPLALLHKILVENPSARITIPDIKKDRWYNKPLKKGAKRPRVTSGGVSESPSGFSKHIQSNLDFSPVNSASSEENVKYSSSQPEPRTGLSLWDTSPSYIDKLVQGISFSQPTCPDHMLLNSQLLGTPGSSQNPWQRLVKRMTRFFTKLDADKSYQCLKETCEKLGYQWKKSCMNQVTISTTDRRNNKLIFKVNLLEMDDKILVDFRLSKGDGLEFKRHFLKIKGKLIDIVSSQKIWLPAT", "experiment": "Inhibition of CHEK1 (unknown origin) at 1000 nM in the presence of ATP by Kinome scan method relative to control"}, "[8]": {"molecular_target": "Serine/threonine-protein kinase Chk1 (Homo sapiens) (UniProt O14757)", "experiment": "Inhibition of CHEK1 (unknown origin) at 100 nM in the presence of ATP by Kinome scan method relative to control"}, "[9]": {"molecular_target": "Serine/threonine-protein kinase Chk2 (Homo sapiens) (UniProt O96017)", "sequence (O96017 whole entry)": "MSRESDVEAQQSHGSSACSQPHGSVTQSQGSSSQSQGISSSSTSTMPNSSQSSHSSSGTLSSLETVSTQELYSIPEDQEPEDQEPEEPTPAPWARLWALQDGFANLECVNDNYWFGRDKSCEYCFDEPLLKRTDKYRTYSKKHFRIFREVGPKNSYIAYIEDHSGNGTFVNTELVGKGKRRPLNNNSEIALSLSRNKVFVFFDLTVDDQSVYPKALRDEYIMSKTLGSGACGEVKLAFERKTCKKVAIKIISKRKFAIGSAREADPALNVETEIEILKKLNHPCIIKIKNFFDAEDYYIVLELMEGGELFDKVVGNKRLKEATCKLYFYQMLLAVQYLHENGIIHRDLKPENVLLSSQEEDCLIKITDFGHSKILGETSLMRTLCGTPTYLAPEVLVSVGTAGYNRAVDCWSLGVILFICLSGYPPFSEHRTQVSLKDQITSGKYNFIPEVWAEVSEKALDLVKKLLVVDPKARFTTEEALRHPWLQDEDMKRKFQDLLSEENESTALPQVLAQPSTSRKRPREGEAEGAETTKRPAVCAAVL", "experiment": "Inhibition of CHEK2 (unknown origin) at 100 nM in the presence of ATP by Kinome scan method relative to control"}, "[10]": {"molecular_target": "Interleukin-1 receptor-associated kinase 4 (Homo sapiens) (UniProt Q9NWZ3)", "sequence (Q9NWZ3 whole entry)": "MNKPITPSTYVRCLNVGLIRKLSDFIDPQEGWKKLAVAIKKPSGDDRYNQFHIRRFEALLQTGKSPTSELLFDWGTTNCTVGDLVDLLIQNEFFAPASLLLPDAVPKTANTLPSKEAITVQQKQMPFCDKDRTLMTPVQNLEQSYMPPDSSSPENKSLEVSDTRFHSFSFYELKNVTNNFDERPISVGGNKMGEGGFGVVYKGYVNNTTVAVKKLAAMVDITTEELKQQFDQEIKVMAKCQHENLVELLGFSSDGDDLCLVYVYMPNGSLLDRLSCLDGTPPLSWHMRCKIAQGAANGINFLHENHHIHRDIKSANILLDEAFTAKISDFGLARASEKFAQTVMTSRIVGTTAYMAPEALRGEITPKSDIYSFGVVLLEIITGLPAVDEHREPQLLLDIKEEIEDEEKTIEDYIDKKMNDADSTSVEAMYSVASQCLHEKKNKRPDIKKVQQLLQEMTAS", "experiment": "Inhibition of IRAK4 (unknown origin) at 1000 nM in the presence of ATP by Kinome scan method relative to control"}, "[11]": {"molecular_target": "Tyrosine-protein kinase JAK1 (Homo sapiens) (UniProt P23458)", "sequence (P23458 whole entry)": "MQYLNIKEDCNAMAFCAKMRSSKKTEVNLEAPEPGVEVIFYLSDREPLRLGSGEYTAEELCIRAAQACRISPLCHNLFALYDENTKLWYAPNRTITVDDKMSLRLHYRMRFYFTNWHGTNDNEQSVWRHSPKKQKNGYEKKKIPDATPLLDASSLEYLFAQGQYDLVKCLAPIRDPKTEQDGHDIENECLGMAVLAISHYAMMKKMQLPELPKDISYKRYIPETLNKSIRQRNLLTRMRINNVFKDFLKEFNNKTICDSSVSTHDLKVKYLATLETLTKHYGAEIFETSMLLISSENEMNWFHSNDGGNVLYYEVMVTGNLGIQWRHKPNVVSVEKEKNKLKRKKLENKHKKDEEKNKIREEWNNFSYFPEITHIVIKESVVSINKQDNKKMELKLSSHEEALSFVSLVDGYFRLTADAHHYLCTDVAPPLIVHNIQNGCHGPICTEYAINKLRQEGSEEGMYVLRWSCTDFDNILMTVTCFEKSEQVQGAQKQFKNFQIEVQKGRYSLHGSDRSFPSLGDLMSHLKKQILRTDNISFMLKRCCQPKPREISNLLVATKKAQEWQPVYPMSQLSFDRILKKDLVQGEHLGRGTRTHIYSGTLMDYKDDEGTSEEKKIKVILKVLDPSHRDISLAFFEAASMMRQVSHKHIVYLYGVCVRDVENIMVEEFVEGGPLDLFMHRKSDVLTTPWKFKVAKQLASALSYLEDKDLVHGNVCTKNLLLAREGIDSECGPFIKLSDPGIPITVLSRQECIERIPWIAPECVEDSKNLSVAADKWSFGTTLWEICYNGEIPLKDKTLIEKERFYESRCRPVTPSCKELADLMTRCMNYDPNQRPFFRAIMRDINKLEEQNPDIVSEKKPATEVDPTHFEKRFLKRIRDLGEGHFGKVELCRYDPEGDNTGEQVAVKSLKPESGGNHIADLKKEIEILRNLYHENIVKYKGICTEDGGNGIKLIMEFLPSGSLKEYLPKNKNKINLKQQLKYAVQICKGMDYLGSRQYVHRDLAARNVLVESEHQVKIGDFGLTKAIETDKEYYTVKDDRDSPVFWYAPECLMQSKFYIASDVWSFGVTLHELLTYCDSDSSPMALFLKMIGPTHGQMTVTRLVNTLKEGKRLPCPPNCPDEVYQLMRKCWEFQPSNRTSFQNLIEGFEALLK", "experiment": "Inhibition of JAK1 (unknown origin) at 100 nM in the presence of ATP by Kinome scan method relative to control"}, "[12]": {"molecular_target": "Dual specificity mitogen-activated protein kinase kinase 2 (Homo sapiens) (UniProt P36507)", "experiment": "Inhibition of MAP2K2 (unknown origin) at 1000 nM in the presence of ATP by Kinome scan method relative to control"}, "[13]": {"molecular_target": "Hepatocyte growth factor receptor (Homo sapiens) (UniProt P08581)", "experiment": "Inhibition of MET (unknown origin) at 1000 nM in the presence of ATP by Kinome scan method relative to control"}, "[14]": {"molecular_target": "Serine/threonine-protein kinase Nek1 (Homo sapiens) (UniProt Q96PY6)", "experiment": "Inhibition of NEK1 (unknown origin) at 1000 nM in the presence of ATP by Kinome scan method relative to control"}, "[15]": {"molecular_target": "Protein kinase C theta type (Homo sapiens) (UniProt Q04759)", "sequence (Q04759 whole entry, looked up)": "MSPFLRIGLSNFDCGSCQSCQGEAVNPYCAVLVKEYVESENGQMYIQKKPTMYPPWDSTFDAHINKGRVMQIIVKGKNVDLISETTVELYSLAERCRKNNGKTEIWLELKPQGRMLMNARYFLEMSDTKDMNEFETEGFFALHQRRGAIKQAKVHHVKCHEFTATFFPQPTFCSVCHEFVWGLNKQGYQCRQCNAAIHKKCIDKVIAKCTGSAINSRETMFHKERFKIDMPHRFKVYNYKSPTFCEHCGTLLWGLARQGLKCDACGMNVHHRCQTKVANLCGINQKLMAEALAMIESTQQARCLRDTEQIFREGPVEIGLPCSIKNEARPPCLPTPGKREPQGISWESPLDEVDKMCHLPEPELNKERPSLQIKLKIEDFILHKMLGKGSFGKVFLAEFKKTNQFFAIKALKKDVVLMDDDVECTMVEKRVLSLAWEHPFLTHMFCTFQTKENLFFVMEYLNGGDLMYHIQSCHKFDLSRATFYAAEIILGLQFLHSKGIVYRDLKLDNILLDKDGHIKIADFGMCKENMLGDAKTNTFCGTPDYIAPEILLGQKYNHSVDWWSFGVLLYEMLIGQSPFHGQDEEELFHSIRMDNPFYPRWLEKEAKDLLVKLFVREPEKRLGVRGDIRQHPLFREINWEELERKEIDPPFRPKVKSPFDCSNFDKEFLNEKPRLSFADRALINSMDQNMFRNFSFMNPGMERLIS", "experiment": "Inhibition of PRKCQ (unknown origin) at 1000 nM in the presence of ATP by Kinome scan method relative to control"}, "[16]": {"molecular_target": "Protein kinase C theta type (Homo sapiens) (UniProt Q04759)", "experiment": "Inhibition of PRKCQ (unknown origin) at 100 nM in the presence of ATP by Kinome scan method relative to control"}, "[17]": {"molecular_target": "Proto-oncogene tyrosine-protein kinase Src (Homo sapiens) (UniProt P12931)", "experiment": "Inhibition of SRC (unknown origin) at 100 nM in the presence of ATP by Kinome scan method relative to control"}, "[18]": {"molecular_target": "Angiopoietin-1 receptor (Homo sapiens) (UniProt Q02763)", "experiment": "Inhibition of TEK (unknown origin) at 100 nM in the presence of ATP by Kinome scan method relative to control"}, "[19]": {"molecular_target": "CDK7/Cyclin H/MNAT1 (Homo sapiens) (UniProt P51946+P50613+P51948)", "experiment": "Inhibition of CDK7/cyclin H/MNAT1 (unknown origin) at 1000 nM in the presence of ATP by Kinome scan method relative to control", "assay_type": "protein-complex assay"}, "[20]": {"molecular_target": "Dual specificity protein kinase CLK1 (Homo sapiens) (UniProt P49759)", "experiment": "Inhibition of CLK1 (unknown origin) in human HCT-116 cells assessed as increase in CLK1 protein level at 0.5 to 0.1 uM incubated for 6 hrs by immunoblot analysis", "assay_type": "cell-based", "settings": "dose 0.5-0.1 µM", "summary_of_the_method": "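HCT116 cells were treated for 3 or 6 h and lysed in SDS sample buffer (Tris-HCl pH 6.8), then boiled for 5 min. Lysates were run on 5–15% or 4–12% gradient gels and transferred to nitrocellulose or PVDF. Blots were blocked in milk or BSA/TBS-T and probed overnight at 4 °C with anti-phospho-SR (1H4, 1/1000), anti-SR, anti-CLK1 or anti-CLK3 antibodies, with GAPDH as loading control.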"}, "[21]": {"molecular_target": "Dual specificity protein kinase CLK1 (Homo sapiens) (UniProt P49759)", "experiment": "Inhibition of CLK (unknown origin) in human HCT-116 cells assessed as decrease in SRSF4 phosphorylation level at 0.5 to 1.0 uM incubated for 6 hrs by immunoblot analysis", "assay_type": "cell-based", "settings": "dose 0.5-1 µM"}, "[22]": {"test_system": "HCT-116", "experiment": "Induction of cell cycle arrest in human HCT-116 cells assessed as G2/M phase at 0.1 uM incubated for 6 hrs by flow cytometry analysis (Rvb=25.8%)", "assay_type": "functional"}, "[23]": {"test_system": "HCT-116", "experiment": "Induction of cell cycle arrest in human HCT-116 cells assessed as G2/M phase at 1 uM incubated for 6 hrs by flow cytometry analysis (Rvb=25.8%)", "assay_type": "functional"}, "[24]": {"test_system": "HCT-116", "experiment": "Induction of cell cycle arrest in human HCT-116 cells assessed as G2/M phase at 10 uM incubated for 6 hrs by flow cytometry analysis (Rvb=25.8%)", "assay_type": "functional"}, "[25]": {"test_system": "HCT-116", "experiment": "Induction of cell cycle arrest in human HCT-116 cells assessed as S phase at 10 uM incubated for 6 hrs by flow cytometry analysis (Rvb=39.3%)", "assay_type": "functional"}, "[26]": {"test_system": "HCT-116", "experiment": "Induction of cell cycle arrest in human HCT-116 cells assessed as G0/G1 phase at 0.1 uM incubated for 24 hrs by flow cytometry analysis (Rvb=35.7%)", "assay_type": "functional"}, "[27]": {"test_system": "HCT-116", "experiment": "Induction of cell cycle arrest in human HCT-116 cells assessed as sub G0/G1 phase at 1 uM incubated for 24 hrs by flow cytometry analysis (Rvb=2.5%)", "assay_type": "functional"}, "[28]": {"test_system": "HCT-116", "experiment": "Induction of cell cycle arrest in human HCT-116 cells assessed as sub G0/G1 phase at 10 uM incubated for 24 hrs by flow cytometry analysis (Rvb=2.5%)", "assay_type": "functional"}, "[29]": {"test_system": "HCT-116", "experiment": "Induction of cell cycle arrest in human HCT-116 cells assessed as G0/G1 phase at 10 uM incubated for 24 hrs by flow cytometry analysis (Rvb=35.7%)", "assay_type": "functional"}, "[30]": {"molecular_target": "Dual specificity tyrosine-phosphorylation-regulated kinase 1A (Homo sapiens, UniProt Q13627)", "experiment": "Inhibition of DYRK1A (unknown origin) using ULight-MBP peptide as substrate incubated for 10 mins in presence of ATP incubated for 45 mins by LANCE Ultra kinase assay"}}, "note": "The source made the active and inactive calls. No cut-off for these calls is given here.", "data": [{"smiles": "CN1CCN(C(=O)C(C)(C)c2ccc(C(=O)Nc3cn4cc(-c5ccncc5)ccc4n3)cc2)CC1", "note": "[T3-CLK]", "values": [{"measurement": "Activity", "setting": "[1]", "value": 3.11, "unit": "%"}, {"measurement": "Activity", "setting": "[2]", "value": 8.13, "unit": "%"}, {"measurement": "inhibition", "setting": "[3]", "value": 99, "unit": "%"}, {"measurement": "inhibition", "setting": "[4]", "value": 89, "unit": "%"}, {"measurement": "inhibition", "setting": "[5]", "value": 94, "unit": "%"}, {"measurement": "inhibition", "setting": "[6]", "value": 2, "unit": "%"}, {"measurement": "inhibition", "setting": "[7]", "value": 18, "unit": "%"}, {"measurement": "inhibition", "setting": "[8]", "value": 10, "unit": "%"}, {"measurement": "inhibition", "setting": "[9]", "value": 22, "unit": "%"}, {"measurement": "inhibition", "setting": "[10]", "value": 42, "unit": "%"}, {"measurement": "inhibition", "setting": "[11]", "value": 11, "unit": "%"}, {"measurement": "inhibition", "setting": "[12]", "value": 14, "unit": "%"}, {"measurement": "inhibition", "setting": "[13]", "value": -7, "unit": "%"}, {"measurement": "inhibition", "setting": "[14]", "value": 25, "unit": "%"}, {"measurement": "inhibition", "setting": "[15]", "value": 4, "unit": "%"}, {"measurement": "inhibition", "setting": "[16]", "value": 5, "unit": "%"}, {"measurement": "inhibition", "setting": "[17]", "value": 13, "unit": "%"}, {"measurement": "inhibition", "setting": "[18]", "value": 0, "unit": "%"}, {"measurement": "inhibition", "setting": "[19]", "value": -3, "unit": "%"}, {"measurement": "inhibition", "setting": "[20]", "value": "Active"}, {"measurement": "inhibition", "setting": "[21]", "value": "Active"}, {"measurement": "Activity", "setting": "[22]", "value": 30.5, "unit": "%"}, {"measurement": "Activity", "setting": "[23]", "value": 34.6, "unit": "%"}, {"measurement": "Activity", "setting": "[24]", "value": 26.3, "unit": "%"}, {"measurement": "Activity", "setting": "[25]", "value": 45.3, "unit": "%"}, {"measurement": "Activity", "setting": "[26]", "value": 38.7, "unit": "%"}, {"measurement": "Activity", "setting": "[27]", "value": 20.4, "unit": "%"}, {"measurement": "Activity", "setting": "[28]", "value": 19, "unit": "%"}, {"measurement": "Activity", "setting": "[29]", "value": 21.3, "unit": "%"}, {"measurement": "IC50", "setting": "[30]", "value": 0.26, "unit": "µM"}]}]}
